CXCR6 inh: CXCR6 receptor inhibitors, primary screen, cell-based, beta-arrestin, luminescence, CHO-K1 PathHunter, 1536-well; C-X-C chemokine receptor type 6 (Homo sapiens), O00574; inhibition, % at 20 µM; 0.36% of 360,000 active; AID 602244, 2012; in the data active = inhibition above about 34%, passing the limit was not always enough;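 also: antagonist mode with CXCL16 agonist at 10 nM final; 0% = 10 nM CXCL16 with DMSO and 100% = unstimulated wells without agonist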
APJ antagonist: antagonists of human apelin receptor APJ, primary screen, CHO-K1 cells, beta-arrestin complementation, luminescence; P35414; inhibition, % at 20 µM; 0.32% of 330,000 active;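 active = inhibition above about 40% at 20 µM, limit read from the data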;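 also: cells challenged with 10 nM apelin-13 agonist together with compound; plate controls were apelin-13 plus DMSO wells for no effect and DMSO wells lacking apelin-13 for full effect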
Target sequence (P35414 whole entry, looked up): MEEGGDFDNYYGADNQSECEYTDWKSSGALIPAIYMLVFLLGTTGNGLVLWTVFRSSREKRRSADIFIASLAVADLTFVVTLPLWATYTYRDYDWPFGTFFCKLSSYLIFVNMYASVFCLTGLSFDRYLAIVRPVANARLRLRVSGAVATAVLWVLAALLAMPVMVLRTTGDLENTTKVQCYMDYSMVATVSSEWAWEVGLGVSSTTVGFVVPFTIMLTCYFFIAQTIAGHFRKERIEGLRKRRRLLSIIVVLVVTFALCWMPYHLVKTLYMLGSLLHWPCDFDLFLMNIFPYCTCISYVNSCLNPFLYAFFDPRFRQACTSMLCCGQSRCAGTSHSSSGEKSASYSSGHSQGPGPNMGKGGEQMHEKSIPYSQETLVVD
CCR6 antagonist: CCR6 receptor antagonists, primary screen, cell-based, CHO-K1, luminescence, beta-arrestin, uHTS; 0.49% of 340,000 active; AID 493098, 2011; inhibition, % at 20 µM; CHO-K1 CCR6 PathHunter beta-arrestin, CCL20-stimulated; C-C chemokine receptor type 6 (Homo sapiens), P51684;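 active = compounds whose inhibition of the agonist-driven luminescence signal at 20 µM reaches about 50%, limit read from the data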;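 also: cells stimulated with CCL20 at 14 nM final; plate controls were DMSO with CCL20 for no effect and DMSO without agonist for full effect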
m5-HT2A agonist: mouse Htr2a agonists via beta-arrestin recruitment, primary screen, cell-based, luminescence; 0.66% of 360,000 active; CHO-K1 mHTR2A beta-arrestin complementation; percent of 30 µM serotonin response; activation, % at 7.6 µM; 5-hydroxytryptamine receptor 2A (Mus musculus), P35363;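 active = activation above a run cutoff, the mean activation of all tested compounds plus 3 SD, cut at about 14% in these data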;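 also: 0% = plate median of compound wells and 100% = 30 µM serotonin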
EBI2 antag: EBI2 receptor antagonists, beta-arrestin recruitment, primary screen, cell-based, luminescence, 7a,25-OHC stimulation, uHTS | 7a,25-OHC stimulated | 0.81% of 360,000 active | inhibition, % at 5 µM; in the data active = inhibition above about 38%;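 also: enzyme fragment complementation signal reports receptor beta-arrestin coupling in cells; 0% = agonist plus DMSO wells and 100% = wells without agonist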
APJ agonist: agonists of human apelin receptor APJ, primary screen, CHO-K1 cells, PathHunter beta-arrestin, luminescence; P35414; 0% DMSO wells, 100% apelin; activation, % at 20 µM; 0.11% of 330,000 active; AID 2520, 2010;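 active = activation more than six SD over the plate average, tested at 20 µM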;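 also: 0% = DMSO alone and 100% = apelin-13 at 10 nM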
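Material: engineered CHO-K1 APJ arrestin reporter cells; amount: 1000 CHO-K1 reporter cells seeded per well; incubation: compound stimulation 90 min at 25 °C, detection 60 min; signal: luminescent beta-gal fragment complementation, chemiluminescent substrate; read-out basis: APJ agonist activity; controls: DMSO-only wells as negative, 10 nM Apelin-13 as positive control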
An asterisk follows results filed as active. Compounds with a hit are over-represented: about 2.2% of the library has one in this group of screens.

How did COc1cc(/C=C/CNC[C@H]2O[C@@H](n3cnc4c(N)ncnc43)[C@H](O)[C@@H]2O)ccc1O do in these assays?
CXCR6 inh: -7; m5-HT2A agonist: 0; EBI2 antag: -8

How did C=C1CC2(OC1=O)c1ccccc1CCc1ccccc12 do in these assays?
CXCR6 inh: 45*; CCR6 antagonist: 68*; m5-HT2A agonist: -1; EBI2 antag: 30

Results for COc1cc(NC(=O)c2cc3ccccc3cc2O)c(OC)cc1Cl ?
CXCR6 inh: -19; APJ antagonist: -76; CCR6 antagonist: -58; m5-HT2A agonist: 21*; EBI2 antag: 35; APJ agonist: 5

How did CN1/C(=C/C(=O)c2nc(S(C)(=O)=O)ncc2Cl)C(C)(C)c2ccccc21 do in these assays?
CXCR6 inh: 35; APJ antagonist: 24; CCR6 antagonist: 37; m5-HT2A agonist: -11; EBI2 antag: 58*; APJ agonist: -3

How did CCN(CC)c1ccc(/C=C(\C#N)C(N)=S)cc1 do in these assays?
CXCR6 inh: 35; APJ antagonist: -33; CCR6 antagonist: 52*; m5-HT2A agonist: 0; EBI2 antag: 16; APJ agonist: 2

Results for CCOc1ccc2oc(C(=O)N3CCN(c4ccccn4)CC3)c(C)c2c1 ?
CXCR6 inh: -2; APJ antagonist: 9; CCR6 antagonist: 8; m5-HT2A agonist: -4; EBI2 antag: 63*; APJ agonist: 4

Results for N#Cc1cccc(C(=O)OCC(=O)c2ccc3c(c2)NC(=O)CO3)c1 ?
CXCR6 inh: 4; APJ antagonist: 17; CCR6 antagonist: 6; m5-HT2A agonist: -1; EBI2 antag: 1; APJ agonist: 9

How did CCN(CC)S(=O)(=O)c1ccc2oc(C(=O)NCc3ccc(C)cc3)c(C)c2c1 do in these assays?
CXCR6 inh: -6; APJ antagonist: 6; CCR6 antagonist: 13; m5-HT2A agonist: -3; EBI2 antag: 70*; APJ agonist: 2

What do the screens show for `O=C(NCc1cccnc1)NC1(c2ccccc2)CC1`?
CXCR6 inh: 2; APJ antagonist: 11; CCR6 antagonist: -9; m5-HT2A agonist: 20*; EBI2 antag: -4; APJ agonist: 0

What do the screens show for `COc1ccc(C(=O)N2CCOC2CNC(=O)C(=O)NCc2ccc(F)cc2)cc1` (centres undefined)?
CXCR6 inh: -1; APJ antagonist: 13; CCR6 antagonist: -6; m5-HT2A agonist: -2; EBI2 antag: -13; APJ agonist: -5

Results for Cc1cc(C)c(Nc2cc(S(=O)(=O)O)c(N)c3c2C(=O)c2ccccc2C3=O)c(C)c1 ?
CXCR6 inh: 39*; CCR6 antagonist: 54*; m5-HT2A agonist: -4; EBI2 antag: 17

What do the screens show for `Cc1cccc(N(CC(=O)NCc2ccco2)S(=O)(=O)c2ccccc2)c1`?
CXCR6 inh: -4; m5-HT2A agonist: -2; EBI2 antag: 4

Results for COCCNC(=O)C1(C)CCCN(Cc2ccc(Oc3ccccc3)cc2)C1 (centres undefined) ?
CXCR6 inh: -3; m5-HT2A agonist: 7; EBI2 antag: 6

What do the screens show for `COc1ccccc1-c1ccc2c(c1)C(C)(Cc1ccc(OC(F)(F)F)cc1)C(=O)N2` (centres undefined)?
CXCR6 inh: 3; m5-HT2A agonist: -9; EBI2 antag: 1

Results for O=C(C(Br)=Cc1ccccc1)c1ccccc1 ?
CXCR6 inh: 48*; CCR6 antagonist: 69*; m5-HT2A agonist: 3; EBI2 antag: 69*

How did COc1ccccc1Cc1c(C(C)(C)C)nc2c3ccccc3ccn12 do in these assays?
CXCR6 inh: 5; m5-HT2A agonist: 0; EBI2 antag: 1

How did CCC(/C=C1\Sc2ccc(OC)cc2N1CC)=C\c1sc2ccc(OC)cc2[n+]1CCCS(=O)(=O)[O-] do in these assays?
CXCR6 inh: 11; APJ antagonist: 18; CCR6 antagonist: 77*; m5-HT2A agonist: 5; EBI2 antag: -10; APJ agonist: -3

How did CCOC(=O)C1CCN(Cc2cnc(Oc3ccc(OC)cc3)s2)CC1 do in these assays?
CXCR6 inh: 1; APJ antagonist: 9; CCR6 antagonist: -8; m5-HT2A agonist: 22*; EBI2 antag: 23; APJ agonist: -2

How did CC(C)(C)c1ccc(C(=O)NCCC(=O)N2CCN(c3ncccn3)CC2)cc1 do in these assays?
CXCR6 inh: -6; APJ antagonist: 2; CCR6 antagonist: 8; m5-HT2A agonist: 17*; EBI2 antag: -8; APJ agonist: -1

How did Cc1cc2c(cc1C)NC(c1c(C)n(C)n(-c3ccccc3)c1=O)C1=C(CC(C)(C)CC1=O)N2 (centres undefined) do in these assays?
CXCR6 inh: 12; APJ antagonist: 8; CCR6 antagonist: 77*; m5-HT2A agonist: 4; EBI2 antag: 16; APJ agonist: -1

Results for Cc1ccsc1C(=O)N1CCC1(C)C(=O)NS(=O)(=O)c1ccccc1C(F)(F)F (centres undefined) ?
CXCR6 inh: -2; m5-HT2A agonist: -1; EBI2 antag: -2

Results for CCCCNC(=O)c1nc(C2CCN(S(=O)(=O)c3ccc(C(F)(F)F)cc3)CC2)oc1-c1ccccc1 ?
m5-HT2A agonist: 1; EBI2 antag: 11

Results for CCOc1ccc(C(=O)NC(=S)Nc2ccc(N3CCC(C)CC3)cc2)cc1[N+](=O)[O-] ?
CXCR6 inh: 24; CCR6 antagonist: 53*; m5-HT2A agonist: 4; EBI2 antag: 8

What do the screens show for `COC(=O)c1cc(C(=O)NCC2CCCCC2)cc([N+](=O)[O-])c1`?
CXCR6 inh: -24; APJ antagonist: 1; CCR6 antagonist: 12; m5-HT2A agonist: 5; EBI2 antag: -7; APJ agonist: 0

How did CCOC(=O)C1=NNC(C(=O)c2ccc(Cl)cc2)C1c1ccc(OC)cc1 (centres undefined) do in these assays?
CXCR6 inh: 18; APJ antagonist: 65*; CCR6 antagonist: 48; m5-HT2A agonist: 0; EBI2 antag: 12; APJ agonist: -13

Results for O=[N+]([O-])c1ccc(C=NNc2ccccc2)cc1 ?
CXCR6 inh: 18; CCR6 antagonist: 50*; m5-HT2A agonist: 2; EBI2 antag: 9

Results for CCCCc1c(Cc2cccc(F)c2)ncn1CCc1ccccc1OC ?
CXCR6 inh: 0; m5-HT2A agonist: -6; EBI2 antag: 16

What do the screens show for `CCn1cc(C(=O)O)c(=O)c2ccc(C)nc21`?
CXCR6 inh: 0; APJ antagonist: 2; CCR6 antagonist: 2; m5-HT2A agonist: 1; EBI2 antag: -6; APJ agonist: -4

Screening data: PubChem BioAssay, several laboratories
